Screening data (PubChem BioAssay)
CSC inhib – blocks cancer stem cells; 1.1% of 300,000 active; cancer stem cell-like cells viability, luminescence; AID 2717; inhibition, % at 7.5 µM; in the data active means inhibition above about 75%; tested in HMLE shEcad cells
T cruzi inh – blocks replication of Trypanosoma cruzi | T. cruzi beta-gal in NIH3T3, luminescence, 90 h | inhibition, % (no concentration beside the values) | 1.4% of 300,000 active;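 active means mean inhibition across valid replicates above about 55%, limit read from the data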;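 further: signal also drops with host cell toxicity which is not excluded here; 0% = plate median of DMSO wells and 100% = zero luminescence signal; higher percent means less beta-gal luminescence so fewer parasites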
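assay system = mouse NIH/3T3 fibroblasts infected with β-gal-expressing T. cruzi Tulahuen C4 | input = 5,000 NIH/3T3 host cells per well | buffer or medium = DMEM plus 2% FBS | timing = 3 h host attachment, then at least 90 h co-culture | measured by = GalScreen luminescence, 60 min | evaluation = luminescence reflecting intracellular parasite burden, expressed as percent inhibition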
Mdm2-MdmX inh – disrupts the human Mdm2-MdmX interaction | SaOS-2 split-luciferase Mdm2/MdmX complementation, luminescence | inhibition, % at 8 µM | 3% of 330,000 active;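 active means inhibition of at least 50% at 8 µM in the primary screen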
Target sequence (O15151 whole entry, looked up): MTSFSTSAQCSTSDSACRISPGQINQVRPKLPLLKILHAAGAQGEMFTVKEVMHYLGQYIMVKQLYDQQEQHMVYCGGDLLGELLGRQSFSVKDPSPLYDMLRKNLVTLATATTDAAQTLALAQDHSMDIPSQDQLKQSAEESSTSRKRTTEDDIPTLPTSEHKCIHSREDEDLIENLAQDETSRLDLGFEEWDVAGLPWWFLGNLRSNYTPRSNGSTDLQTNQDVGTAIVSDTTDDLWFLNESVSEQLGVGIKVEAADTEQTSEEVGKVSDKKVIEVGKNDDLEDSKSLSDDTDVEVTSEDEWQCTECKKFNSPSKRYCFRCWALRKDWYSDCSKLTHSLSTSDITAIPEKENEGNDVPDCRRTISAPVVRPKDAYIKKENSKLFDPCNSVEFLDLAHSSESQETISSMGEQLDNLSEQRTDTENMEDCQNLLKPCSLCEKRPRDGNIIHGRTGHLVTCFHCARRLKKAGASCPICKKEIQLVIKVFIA
Target sequence (Q00987 whole entry, looked up): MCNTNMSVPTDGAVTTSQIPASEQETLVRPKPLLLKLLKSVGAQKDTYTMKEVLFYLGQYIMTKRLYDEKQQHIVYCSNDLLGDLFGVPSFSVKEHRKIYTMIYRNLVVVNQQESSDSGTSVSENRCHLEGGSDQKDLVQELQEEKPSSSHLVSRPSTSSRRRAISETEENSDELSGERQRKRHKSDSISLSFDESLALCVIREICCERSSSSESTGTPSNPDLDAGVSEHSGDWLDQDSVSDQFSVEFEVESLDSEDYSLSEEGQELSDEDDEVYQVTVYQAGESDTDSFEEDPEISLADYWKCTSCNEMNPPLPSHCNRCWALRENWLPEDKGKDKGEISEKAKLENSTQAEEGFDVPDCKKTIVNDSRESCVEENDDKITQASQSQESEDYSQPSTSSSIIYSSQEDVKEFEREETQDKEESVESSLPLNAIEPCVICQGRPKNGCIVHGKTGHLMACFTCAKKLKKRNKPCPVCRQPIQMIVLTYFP
Lmaj promast – inhibitors of Leishmania major promastigote growth | Leishmania major promastigotes, resazurin fluorescence viability | inhibition, % at 10 µM | 9% of 200,000 active; in the data active means inhibition above about 50%;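 further: promastigotes grown with compound for 44 hours at 28 °C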
SKKanGAS inh – blocks kanamycin growth of S. pyogenes SKKanGAS strain; inhibition, % at 7.5 µM; BacTiter-Glo, 6 h; 1.3% of 300,000 active; AID 1662;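 active means mean replicate score, as percent of positive control median, at least 50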;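 further: strain carries kanamycin resistance gene driven by streptokinase promoter and grows in 40 µg/ml kanamycin; loss of luminescence reflects streptokinase promoter inhibition or plain growth inhibition; 0% = median of DMSO wells and 100% = positive control at its reference dose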
Beta cell apopt – blocks beta cell apoptosis. INS-1E cytokine-induced death, ATP luminescence, 48 h; percent of positive-control rescue, neutral wells zero. 0.8% of 300,000 active. protection from apoptosis, % (no concentration beside the values);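 active means Every replicate reaches about 75%, or at least half do and their mean reaches it too, limit read from the data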;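 further: 0% = cytokine-treated negative control wells and 100% = positive control rescue; higher means more ATP so stronger rescue from cytokine killing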
* hit, by the source's call; ? = inconclusive; . = no result given. Sampled rows, rich in hits. Any-hit rate of the full collection: about 9.4%.

SMILES	CSC inhib	T cruzi inh	Mdm2-MdmX inh	Lmaj promast	SKKanGAS inh	Beta cell apopt
COc1cccc(OC)c1C(=O)Nc1cccc(S(=O)(=O)Nc2ccccc2Cl)c1	16	.	13	.	.	-3
CCOc1ccc(-n2c(=O)c3sccc3n(Cc3ccc(C)cc3)c2=O)cc1	-5	1	22	12	.	4
CCNc1nc(NCc2ccccc2)nc(SCC(=O)Nc2ccccc2)n1	-3	16	40	17	5	8
O=c1cc[nH]c2ccc(Cl)cc12	-10	-7	7	-2	-1	2
CC(C)C(C(=O)N1CCN(C(=O)OC(C)(C)C)CC1)n1cc(-c2cn([C@@H](C)C(=O)N3CCN(C(=O)OC(C)(C)C)CC3)nn2)nn1 (stereo partly specified)	.	-1	23	.	0	.
O=C(NCCCN1CCOCC1)c1ccc(CNS(=O)(=O)c2ccc(Br)cc2)cc1	36	13	28	0	-6	-5
CN1CCN(C2CCN(Cc3ccc(O)c4ncccc34)CC2)CC1	0	.	2	.	.	-12
O=C(COC(=O)CNS(=O)(=O)c1ccccc1)Nc1ncc(Cl)cc1Cl	.	.	11	.	.	2
N#Cc1cc(-c2ccc(Cl)cc2)cnc1Sc1ccccc1	-5	56*	-3	-5	12	4
C/C(Cc1ccccc1)=N\NC(=O)CNC(=O)c1ccc(Cl)cc1	-6	14	17	.	-7	-11
CC(C)n1c(SCC(=O)N2c3ccccc3Sc3ccccc32)nc2c1c(=O)n(C)c(=O)n2C	.	35	.	60*	19	.
O=C(Nc1cccc(-c2cn3cccnc3n2)c1)c1cccs1	-10	18	-13	98*	-5	3
CCCCOc1ccc(CSCCNC(=S)Nc2ccccc2)cc1	46	50	-2	25	10	14
Cc1cccc(N2CCN(C(=O)c3cc4n(n3)C(C(F)(F)F)CC(c3ccco3)N4)CC2)c1C (stereo unspecified)	84*	24	49	67*	?	-3
CCOc1ccc2nc(SCC(=O)Nc3ccc4c(c3)OCCO4)[nH]c2c1	-8	1	3	97*	-3	2
Cc1ccccc1NC(NC(=O)c1cccs1)C(Cl)(Cl)Cl (stereo unspecified)	4	-13	6	72*	40	-2
CCN(c1ccccc1)S(=O)(=O)c1ccc(OC)c(NC(=O)Cn2cnc3c2c(=O)n(C)c(=O)n3C)c1	-4	23	12	61*	3	.
O=C(NC(=S)Nc1cc(Cl)ccc1O)c1cccc(Br)c1	27	-21	43	.	108*	3
Cc1cc(C)c(C#N)c(SCC(=O)C2CC2)n1	-6	30	21	.	21	2
COc1ccc(OC)c(Nc2nc(N(C)c3ccccc3)nc(N)c2[N+](=O)[O-])c1	43	69*	30	.	17	20
CCCC(=O)Nc1nnc(S(=O)(=O)N(C)Cc2ccco2)s1	8	-4	1	.	-13	-7
CCOc1cc(C(=O)NCCCn2ccnc2)cc(OCC)c1OCC	-2	4	-16	54*	0	3
Nc1nc(Nc2cccc(F)c2)nc2ccccc12	2	37	-236	89*	4	25
CS(=O)(=O)N(CC(=O)Nc1ccc(S(=O)(=O)N2CCOCC2)cc1)c1ccccc1Br	8	-3	-24	-5	5	-1
COc1ccc(Cl)cc1NC(=O)C/C(C)=N/NC(=O)COc1ccc(C)cc1	-13	-5	-1	.	-1	-3
SMILES	CSC inhib	T cruzi inh	Mdm2-MdmX inh	Lmaj promast	SKKanGAS inh	Beta cell apopt
CC(C)c1ccc(CNc2ccc(N3CCOCC3)cc2)cc1	7	11	-3	81*	2	4
Cc1ccc2nc(-c3ccncc3)cc(C(=O)NCCc3ccc(F)cc3)c2c1	4	56*	22	12	12	6
Cc1cccc(NCCC(=O)c2ccc([N+](=O)[O-])cc2)c1C	28	15	-15	93*	2	-4
CC(C)Cn1c(N)c(C(=O)COC(=O)c2cnc(Cl)c(Cl)c2)c(=O)n(C)c1=O	-18	-1	4	6	3	0
O=C(Nc1ccc2oc(-c3ccncc3)nc2c1)c1cccs1	-6	-17	-9	16	-7	6
O=C(CSc1nnc(-c2ccccc2)c(-c2ccccc2)n1)Nc1ccc(Br)cn1	42	27	.	66*	19	2
COc1cc2c(cc1NC(=O)COCC(=O)O)oc1ccccc12	-1	-9	17	.	-3	-7
Cc1ccc(-c2nc3c(Cl)cc(Cl)cc3c(=O)n2O)cc1	32	-15	33	.	90*	5
Cc1onc(-c2ccccc2)c1C(=O)NC(=S)NNC(=O)c1cc(-c2ccc(F)cc2)n[nH]1	31	4	18	.	119*	27
CC(C)N1CCNCC1	-8	-5	2	-7	-2	-5
O=C(NCCO)/C(=C\c1ccc([N+](=O)[O-])o1)NC(=O)c1ccccc1	12	37	38	27	0	.
COc1ccccc1N(Cc1ccccc1)S(=O)(=O)c1cccc(C(=O)O)c1	-13	-9	1	-6	1	-4
COc1cc(OC)c2c(-c3cccc(/C=C/c4ccc(F)cc4)c3)cc(=O)oc2c1	.	.	21	.	.	.
CC(C)(C)C(=O)CNS(=O)(=O)c1ccc(S(=O)(=O)NC2CC2)cc1	3	0	-11	.	0	-1
Cc1cccc(C)c1NC(=O)CNc1ncnc2sc(C)c(C)c12	5	-29	-22	7	5	25
O=C(c1cn(-c2ccccc2)nc1-c1cccs1)N1CCN(c2ccccn2)CC1	10	4	13	57*	3	-2
CCOc1ccc(/C(O)=C2/C(=O)C(=O)N(c3ccccn3)C2c2ccc(Cl)cc2)c(C)c1 (stereo unspecified)	-2	0	.	.	64*	1
CCOC(=O)C(C(=O)Nc1cccc(C)n1)C1CCCCC1 (stereo unspecified)	5	5	1	4	-7	-1
CCN1CCCC1CNC(=O)c1ccc(N2CCCC2=O)cc1 (stereo unspecified)	-1	-1	-5	4	-1	-3
CC1(C(=O)Nc2ccc(S(=O)(=O)Nc3ncccn3)cc2)CCCC1	-12	.	15	.	.	-1
C=CCNC(=S)N/N=C/c1ccc(OCc2ccccc2Cl)cc1	.	65*	6	-3	-3	6
O=c1c2ccccc2nc(/C=C/c2ccc([N+](=O)[O-])cc2)n1CCCO	-8	9	12	60*	3	-1
CC(NC(=O)CSc1ncccn1)c1ccc(Cl)cc1Cl (stereo unspecified)	11	-2	-10	-4	2	-4
Cc1cc(C)nc(NC(=O)c2ccc([N+](=O)[O-])o2)n1	5	19	-3	56*	5	-14
CCOc1ccc(-n2c(SCc3nc(-c4cccs4)no3)nnc2-c2ccncc2)cc1	.	64*	-3	62*	-3	.
CN(C)N1C(N)=C(C#N)C(c2ccccc2F)C2=C1CC(C)(C)CC2=O (stereo unspecified)	1	18	1	.	0	-5
